Data published in ChEMBL document CHEMBL1240443, “A study of cytotoxicity of novel chlorokojic acid derivatives with their antimicrobial and antiviral activities” (Eur J Med Chem, 2010).
≈ marks a conversion by molar mass, not a printed value.

Legend:
[1] = tested on: Proteus mirabilis; test: Antimicrobial activity against extended spectrum beta lactamase expressing Proteus mirabilis by spectrophotometry; type: functional
Method in brief: (§1)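 Broth microdilution in Mueller–Hinton broth. Two-fold dilutions from 256 to 0.125 µg/mL. Inoculum 10^5 c.f.u./mL, diluted from a McFarland 0.5 culture. Incubated at 35 °C for 24 h and 48 h in a humid chamber, triplicate.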

[2] = tested on: Bacillus subtilis; test: Antimicrobial activity against ceftriaxone-resistant Bacillus subtilis by spectrophotometry; type: functional; method in brief: as §1
[3] = tested on: Staphylococcus aureus; test: Antimicrobial activity against methicillin-resistant Staphylococcus aureus by spectrophotometry; type: functional; method in brief: as §1
[4] = Cytotoxicity against MDBK cells after 48 hrs; type: cell-based, Bos taurus; conditions: cattle
[5] = tested on: Human respirovirus 3; test: Antiviral activity against parainfluenza-3 virus infected in Vero cells assessed as reduction of virus-induced cytopathic effect; type: functional
Method in brief: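 Vero cells grown in EMEM with 10% fetal calf serum. Two-fold dilutions from 51.2 to 0.012 µg/mL, with PI-3 added at its TCID50-based titre, held 2 h at 37 °C in 5% CO2. CPE scored by microscope against untreated controls, giving the CPE-inhibitory concentration range.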

[6] = tested on: Klebsiella pneumoniae; test: Antimicrobial activity against extended spectrum beta lactamase expressing Klebsiella pneumoniae by spectrophotometry; type: functional; method in brief: as §1
[7] = tested on: Acinetobacter baumannii; test: Antimicrobial activity against cephalosporin-resistant Acinetobacter baumannii by spectrophotometry; type: functional; method in brief: as §1
[8] = tested on: Acinetobacter baumannii; test: Antimicrobial activity against Acinetobacter baumannii RSKK 02026 by spectrophotometry; type: functional; method in brief: as §1
[9] = tested on: Pseudomonas aeruginosa; test: Antimicrobial activity against trimethoprim-sulfamethoxazole and tazobactum-induced Pseudomonas aeruginosa by spectrophotometry; type: functional; method in brief: as §1
[10] = tested on: Candida parapsilosis; test: Antifungal activity against Candida parapsilosis ATCC 22019 by spectrophotometry; type: functional; conditions: Lodderomyces parapsilosis
Method in brief: (§2)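 Yeast broth microdilution in RPMI-1640 with L-glutamine, buffered to pH 7 with MOPS. Inoculum 10^5 c.f.u./mL, prepared by the spectrophotometric method. Two-fold dilutions from 256 to 0.125 µg/mL. Incubated at 35 °C for 24 h and 48 h in a humid chamber, triplicate.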

[11] = tested on: Bacillus subtilis; test: Antimicrobial activity against Bacillus subtilis ATCC 6633 by spectrophotometry; type: functional; method in brief: as §1
[12] = tested on: Pseudomonas aeruginosa; test: microbe, parasite or virus in culture; conditions: ATCC 10145
[13] = tested on: Enterococcus faecalis; test: Antimicrobial activity against cephalosporin-resistant Enterococcus faecalis by spectrophotometry; type: functional; method in brief: as §1
[14] = tested on: Escherichia coli; test: Antimicrobial activity against Escherichia coli ATCC 35218 by spectrophotometry; type: functional; method in brief: as §1
[15] = tested on: Enterococcus faecalis; test: Antimicrobial activity against Enterococcus faecalis ATCC 29212 by spectrophotometry; type: functional; method in brief: as §1
[16] = tested on: Escherichia coli; test: Antimicrobial activity against extended spectrum beta lactamase expressing Escherichia coli by spectrophotometry; type: functional; method in brief: as §1
[17] = tested on: Klebsiella pneumoniae; test: Antimicrobial activity against Klebsiella pneumoniae RSKK 574 by spectrophotometry; type: functional; method in brief: as §1
[18] = Cytotoxicity against african green monkey Vero cells after 48 hrs; type: cell-based; conditions: chlorocebus sabaeus
Method in brief: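 Confluent cell monolayers exposed to two-fold (Log2) dilutions of each sample (51.2–0.012 µg/mL) in EMEM, 5% CO2, 37 °C, 48 h. Scored by light microscopy against untreated cultures; rows damaging all cells counted toxic. Maximum non-toxic concentration (MNTC, µg/mL) taken as highest concentration leaving cells unaffected. Vero grown in EMEM/10% fetal calf serum with streptomycin/penicillin.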

[19] = tested on: Proteus mirabilis; test: Antimicrobial activity against Proteus mirabilis ATCC 7002 by spectrophotometry; type: functional; method in brief: as §1
[20] = tested on: Candida albicans; test: Antifungal activity against Candida albicans ATCC 10231 by spectrophotometry; type: functional; method in brief: as §2

Row | Structure (SMILES) | MIC [1] [µg/mL] | MIC [2] [µg/mL] | MIC [3] [µg/mL] | MNTC at 48 h [4] [µg/mL] | CPE-inhibitory concentration [5] [µg/mL] | MIC [6] [µg/mL] | MIC [7] [µg/mL] | MIC [8] [µg/mL] | MIC [9] [µg/mL] | MIC [10] [µg/mL] | MIC [11] [µg/mL] | MIC [12] [µg/mL] | MIC [13] [µg/mL] | MIC [14] [µg/mL] | MIC [15] [µg/mL] | MIC [16] [µg/mL] | MIC [17] [µg/mL] | MNTC at 48 h [18] [µg/mL] | MIC [19] [µg/mL] | MIC [20] [µg/mL]
1 | O=c1cc(CCl)oc(CN2CCN(Cc3ccc(F)cc3)CC2)c1O | 64 (≈ 174 µM) | 64 (≈ 174 µM) | 64 (≈ 174 µM) | 1.6 | 0.05 | 64 (≈ 174 µM) | 64 (≈ 174 µM) | 32 (≈ 87.2 µM) | 64 (≈ 174 µM) | 16 (≈ 43.6 µM) | 32 (≈ 87.2 µM) | 16 (≈ 43.6 µM) | 32 (≈ 87.2 µM) | 16 (≈ 43.6 µM) | 16 (≈ 43.6 µM) | 64 (≈ 174 µM) | 16 (≈ 43.6 µM) | 0.4 | 16 (≈ 43.6 µM) | 16 (≈ 43.6 µM)
2 | CCOC(=O)C1=C[C@@H](OC(CC)CC)[C@H](NC(C)=O)[C@@H](N)C1 [OSELTAMIVIR] |  |  |  |  | 0.012 |  |  |  |  |  |  |  |  |  |  |  |  | 1.6 |  | 
3 | Nc1nc2c(ncn2COCCO)c(=O)[nH]1 [ACYCLOVIR] |  |  |  | 1.6 | 0.012 |  |  |  |  |  |  |  |  |  |  |  |  |  |  | 
4 | O=c1cc(CCl)oc(CN2CCC(O)(c3ccc(Br)cc3)CC2)c1O | 64 (≈ 149 µM) | 2 (≈ 4.67 µM) | 64 (≈ 149 µM) | 0.4 | 0.05 | 64 (≈ 149 µM) | 16 (≈ 37.3 µM) | 4 (≈ 9.33 µM) | 16 (≈ 37.3 µM) | 8 (≈ 18.7 µM) | 1 (≈ 2.33 µM) | 2 (≈ 4.67 µM) | 32 (≈ 74.6 µM) | 4 (≈ 9.33 µM) | 16 (≈ 37.3 µM) | 64 (≈ 149 µM) | 4 (≈ 9.33 µM) | 0.8 | 8 (≈ 18.7 µM) | 4 (≈ 9.33 µM)
5 | CC1(C)S[C@@H]2[C@H](NC(=O)[C@H](N)c3ccccc3)C(=O)N2[C@H]1C(=O)O [AMPICILLIN] | > 128 | 0.5 (≈ 1.43 µM) | > 128 |  |  | > 128 | > 128 | 2 (≈ 5.72 µM) |  |  | 0.12 (≈ 0.343 µM) |  | > 128 |  | 0.5 (≈ 1.43 µM) | > 128 | 2 (≈ 5.72 µM) |  | 2 (≈ 5.72 µM) | 
6 | O=c1cc(CCl)oc(CN2CCN(Cc3ccc(Cl)c(Cl)c3)CC2)c1O | 64 (≈ 153 µM) | 2 (≈ 4.79 µM) | 128 (≈ 306 µM) | 0.4 | 0.05 | 4 (≈ 9.58 µM) | 16 (≈ 38.3 µM) | 8 (≈ 19.2 µM) | 16 (≈ 38.3 µM) | 8 (≈ 19.2 µM) | 1 (≈ 2.39 µM) | 4 (≈ 9.58 µM) | 128 (≈ 306 µM) | 8 (≈ 19.2 µM) | 16 (≈ 38.3 µM) | 4 (≈ 9.58 µM) | 8 (≈ 19.2 µM) | 0.8 | 16 (≈ 38.3 µM) | 4 (≈ 9.58 µM)
7 | CC1COc2c(N3CCN(C)CC3)c(F)cc3c(=O)c(C(=O)O)cn1c23 (configuration not stated) [OFLOXACIN] | 1 (≈ 2.77 µM) |  | 64 (≈ 177 µM) |  |  |  | 64 (≈ 177 µM) | 0.12 (≈ 0.332 µM) |  |  |  |  | 32 (≈ 88.6 µM) |  | 1 (≈ 2.77 µM) |  | < 0.12 |  | < 0.12 | 
8 | C[C@H]1COc2c(N3CCN(C)CC3)c(F)cc3c(=O)c(C(=O)O)cn1c23.C[C@H]1COc2c(N3CCN(C)CC3)c(F)cc3c(=O)c(C(=O)O)cn1c23.O [LEVOFLOXACIN] | 1 |  | 128 |  |  |  | 64 | 0.12 |  |  |  |  | 32 |  | 0.5 |  | < 0.12 |  | < 0.12 | 
